Test results as given in ChEMBL document CHEMBL1154121, “alpha-Substituted norstatines as the transition-state mimic in inhibitors of multiple digestive vacuole malaria aspartic proteases” (Bioorg Med Chem, 2009).
Active and inactive are the calls of the source. The rule behind the calls is not given here.

Key:
Cathepsin D [1] = target: T1, Cathepsin D (Homo sapiens, UniProt P07339); experiment: Ratio of compound Ki to KNI-10006 Ki for human liver cathepsin D
[2] = Inhibition of Plasmodium falciparum plasmepsin-4 expressed in Escherichia coli BL21 (DE3) by spectrophotometric assay with chromogenic substrate
[3] = Inhibition of Plasmodium malariae plasmepsin-4 expressed in Escherichia coli BL21 (DE3) by spectrophotometric assay with chromogenic substrate
[4] = target: Beta-secretase 1 (Homo sapiens) (UniProt P56817); experiment: Inhibition of human BACE1 at < 10 uM
Plasmepsin II = Plasmepsin II (Plasmodium falciparum, UniProt P46925); experiment: Inhibition of Plasmodium falciparum plasmepsin-2 expressed in Escherichia coli BL21 (DE3) by spectrophotometric assay with chromogenic substrate
[5] = Inhibition of Plasmodium ovale plasmepsin-4 expressed in Escherichia coli BL21 (DE3) by spectrophotometric assay with chromogenic substrate
Aspartic protease PM4 = Aspartic protease PM4 (Plasmodium vivax, UniProt O60989); experiment: Inhibition of Plasmodium vivax plasmepsin-4 expressed in Escherichia coli BL21 (DE3) by spectrophotometric assay with chromogenic substrate
Cathepsin D [6] = target: T1, Cathepsin D; experiment: Inhibition of human liver cathepsin D
Procedure, shortened: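 Human liver cathepsin D activated 20 min at 37 °C in 100 mM sodium acetate pH 4.5, 10% glycerol, 0.01% Tween 20. Inhibitor serially diluted in DMSO (1% final) added before 3 µM DABCYL-Glu-Arg-Nle-Phe-Leu-Ser-Phe-Pro-EDANS; fluorescence increase read over 10 min. IC50 from Langmuir isotherm assuming competitive inhibition, converted to Ki via IC50/(1+[S]/Km); top concentration limited to 10.0 µM by inhibitor fluorescence.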

[7] = test system: Human immunodeficiency virus 1; experiment: Antiviral activity against HIV1 replication in infected cells; format: functional, organism-based
[8] = Inhibition of Plasmodium falciparum plasmepsin-4
Procedure, shortened: (§1)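 Self-activated in 0.1 M sodium acetate pH 4.5, 37 °C, 5 min. Chromogenic substrate hydrolysis followed spectrophotometrically; Michaelis-Menten curves at ≥5 substrate levels with no inhibitor and two inhibitor concentrations, fitted together for Ki.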

Protease = Protease (Human immunodeficiency virus 1, UniProt Q9YQ12); experiment: Inhibition of HIV1 protease
Procedure, shortened: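 Recombinant HIV-1 protease expressed in E. coli; Ki from fluorometric assay, two independent measurements; a reference inhibitor included to check variability, standard deviation ±50% of mean.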

[9] = Inhibition of Plasmodium malariae plasmepsin-4; procedure, shortened: as §1
[10] = Selectivity ratio of Ki for human liver cathepsin D to Ki for Plasmodium falciparum plasmepsin-2 expressed in Escherichia coli BL21 (DE3)
Plasmepsin I = Plasmepsin I (Plasmodium falciparum, UniProt P39898); experiment: Inhibition of Plasmodium falciparum plasmepsin-1
Plasmodium falciparum = experiment: Antiplasmodial activity against Plasmodium falciparum infected in erythrocyte culture; format: functional, organism-based
Plasmepsin III = Plasmepsin III (Plasmodium falciparum, UniProt Q9Y006); experiment: Inhibition of Plasmodium falciparum histo-aspartyl protease
[11] = test system: Human immunodeficiency virus 1; experiment: Antiviral activity against HIV1 3B infected in human MT4 cells; format: functional, organism-based; settings: Human immunodeficiency virus 1, 3B

Beta-secretase 1 (Homo sapiens), sequence (P56817 whole entry): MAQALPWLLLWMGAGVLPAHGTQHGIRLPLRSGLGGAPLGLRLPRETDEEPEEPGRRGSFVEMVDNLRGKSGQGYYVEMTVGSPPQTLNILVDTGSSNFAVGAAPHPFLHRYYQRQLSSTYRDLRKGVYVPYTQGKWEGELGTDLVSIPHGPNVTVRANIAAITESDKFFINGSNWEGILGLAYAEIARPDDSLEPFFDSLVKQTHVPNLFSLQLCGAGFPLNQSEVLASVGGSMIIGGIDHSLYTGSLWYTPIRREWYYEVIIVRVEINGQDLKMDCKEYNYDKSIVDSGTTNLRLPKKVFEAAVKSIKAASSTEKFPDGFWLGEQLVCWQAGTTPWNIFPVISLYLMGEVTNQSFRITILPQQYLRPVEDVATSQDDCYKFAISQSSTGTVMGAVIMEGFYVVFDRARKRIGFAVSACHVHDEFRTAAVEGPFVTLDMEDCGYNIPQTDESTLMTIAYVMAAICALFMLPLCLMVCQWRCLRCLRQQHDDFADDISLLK
Aspartic protease PM4, sequence (O60989 whole entry): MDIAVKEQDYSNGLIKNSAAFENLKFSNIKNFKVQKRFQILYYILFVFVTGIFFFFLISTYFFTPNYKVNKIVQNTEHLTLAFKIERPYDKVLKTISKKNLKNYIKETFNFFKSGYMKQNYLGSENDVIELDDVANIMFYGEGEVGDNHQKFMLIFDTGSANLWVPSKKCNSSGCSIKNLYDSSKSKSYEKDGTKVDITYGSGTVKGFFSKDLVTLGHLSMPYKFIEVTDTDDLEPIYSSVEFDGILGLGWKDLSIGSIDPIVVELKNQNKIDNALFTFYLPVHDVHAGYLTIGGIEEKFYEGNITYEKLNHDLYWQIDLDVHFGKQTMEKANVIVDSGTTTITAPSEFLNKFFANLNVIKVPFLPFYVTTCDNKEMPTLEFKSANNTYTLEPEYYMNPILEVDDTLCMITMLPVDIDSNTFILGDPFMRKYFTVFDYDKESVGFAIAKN
T1 sequence (P07339 65-162 limits assumed): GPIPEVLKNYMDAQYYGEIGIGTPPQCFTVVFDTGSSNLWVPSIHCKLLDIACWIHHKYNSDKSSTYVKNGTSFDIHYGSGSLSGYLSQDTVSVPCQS
T1 sequence (P07339 169-412 limits assumed): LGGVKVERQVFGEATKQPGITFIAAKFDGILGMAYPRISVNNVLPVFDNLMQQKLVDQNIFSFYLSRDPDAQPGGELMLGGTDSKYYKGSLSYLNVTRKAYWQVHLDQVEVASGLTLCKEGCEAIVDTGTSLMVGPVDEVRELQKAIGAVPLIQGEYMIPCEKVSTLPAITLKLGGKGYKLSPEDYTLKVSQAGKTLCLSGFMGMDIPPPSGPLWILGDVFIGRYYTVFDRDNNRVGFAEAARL
Protease, sequence (Q9YQ12 whole entry): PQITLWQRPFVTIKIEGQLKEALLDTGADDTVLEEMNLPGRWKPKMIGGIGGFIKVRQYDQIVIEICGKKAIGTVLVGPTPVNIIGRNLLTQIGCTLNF
Plasmepsin II, sequence (P46925 whole entry): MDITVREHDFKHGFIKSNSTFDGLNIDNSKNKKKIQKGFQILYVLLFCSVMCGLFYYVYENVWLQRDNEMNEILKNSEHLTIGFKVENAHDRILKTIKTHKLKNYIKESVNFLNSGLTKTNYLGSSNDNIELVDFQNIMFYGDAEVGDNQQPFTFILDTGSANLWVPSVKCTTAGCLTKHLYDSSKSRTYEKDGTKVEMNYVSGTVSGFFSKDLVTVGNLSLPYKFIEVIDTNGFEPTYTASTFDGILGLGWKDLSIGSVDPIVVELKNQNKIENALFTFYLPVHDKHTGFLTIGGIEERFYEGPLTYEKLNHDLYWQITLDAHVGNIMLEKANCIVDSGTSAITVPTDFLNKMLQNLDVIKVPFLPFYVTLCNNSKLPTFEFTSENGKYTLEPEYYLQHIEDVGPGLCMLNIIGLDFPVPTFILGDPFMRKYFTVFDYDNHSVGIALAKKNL
Plasmepsin I, sequence (P39898 whole entry): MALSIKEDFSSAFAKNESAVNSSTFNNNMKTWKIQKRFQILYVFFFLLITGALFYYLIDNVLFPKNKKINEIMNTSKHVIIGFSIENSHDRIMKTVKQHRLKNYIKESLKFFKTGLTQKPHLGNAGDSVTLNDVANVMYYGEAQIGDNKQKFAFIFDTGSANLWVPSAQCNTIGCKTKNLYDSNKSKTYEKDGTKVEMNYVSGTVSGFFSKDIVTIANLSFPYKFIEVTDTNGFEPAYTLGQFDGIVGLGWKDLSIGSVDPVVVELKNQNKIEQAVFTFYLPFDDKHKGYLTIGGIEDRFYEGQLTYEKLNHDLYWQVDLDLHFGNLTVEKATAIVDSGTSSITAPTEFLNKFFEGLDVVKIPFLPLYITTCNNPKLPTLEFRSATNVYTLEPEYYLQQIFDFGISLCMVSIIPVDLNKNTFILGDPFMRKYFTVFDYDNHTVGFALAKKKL
Plasmepsin III, sequence (Q9Y006 whole entry): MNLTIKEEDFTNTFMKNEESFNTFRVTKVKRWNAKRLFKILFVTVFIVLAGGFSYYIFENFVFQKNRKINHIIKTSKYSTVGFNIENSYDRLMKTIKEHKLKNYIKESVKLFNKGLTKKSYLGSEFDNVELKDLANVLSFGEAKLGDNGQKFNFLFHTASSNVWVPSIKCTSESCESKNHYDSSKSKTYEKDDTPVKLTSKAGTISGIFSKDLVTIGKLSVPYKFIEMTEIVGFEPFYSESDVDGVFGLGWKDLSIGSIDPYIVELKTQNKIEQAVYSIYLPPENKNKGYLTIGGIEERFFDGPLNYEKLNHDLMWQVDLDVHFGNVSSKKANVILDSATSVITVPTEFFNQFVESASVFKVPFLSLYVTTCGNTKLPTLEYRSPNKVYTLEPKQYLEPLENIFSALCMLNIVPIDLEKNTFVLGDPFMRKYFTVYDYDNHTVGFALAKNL

Ratio Ki (Cathepsin D [1]) | Activity [4] | Ki (Plasmepsin II) | Ki (Aspartic protease PM4) | Ki (Cathepsin D [6]) | Structure (SMILES) | Ki [2] | Ki [3] | Ki [5] | other results
5000 |  |  |  |  | Cc1cccc(C)c1OCC(=O)NCC(O)(CCc1ccccc1)C(=O)N1CCC[C@H]1C(=O)N[C@H]1c2ccccc2C[C@H]1O (stereo in doubt; (A)-19) [listing 1 of 2 here] |  |  |  | 
5000 | inactive | 830 nM | 160 nM | > 10000 nM | Cc1cccc(C)c1OCC(=O)NC[C@@](O)(Cc1ccccc1)C(=O)N1CSC(C)(C)[C@@H]1C(=O)N[C@H]1c2ccccc2C[C@H]1O | 1700 nM | 210 nM | 1300 nM | 
 |  |  |  |  | COC(=O)N[C@H](C(=O)NN(Cc1ccccc1)C[C@](O)(Cc1ccccc1)C(=O)N[C@H]1c2ccccc2C[C@H]1O)C(C)(C)C |  |  |  | EC50 [7]: > 10000 nM; Ki [8]: 48000 nM; Ki (Protease): 2200 nM
 |  |  |  |  | Cc1ccccc1CNC(=O)[C@H]1N(C(=O)[C@@H](O)[C@H](Cc2ccccc2)NC(=O)c2cccc(O)c2C)CSC1(C)C |  |  |  | Ki [9]: 110 nM
5000 | inactive |  |  |  | Cc1cccc(C)c1OCC(=O)NCC(O)(CCc1ccccc1)C(=O)N[C@@H](Cc1ccccc1)C(=O)N[C@H]1c2ccccc2C[C@H]1O (stereo in doubt; (A)-20) [listing 1 of 2 here] |  |  |  | 
 |  | > 20000 nM | 1300 nM |  | Cc1cccc(C)c1OCC(=O)NCC(O)(CCc1ccccc1)C(=O)N1CCC[C@H]1C(=O)N[C@H]1c2ccccc2C[C@H]1O (stereo in doubt; (B)-19) [listing 1 of 2 here] | 26900 nM | 13000 nM | 10300 nM | 
5000 |  | 7400 nM | 2200 nM | > 10000 nM | Cc1cccc(C)c1OCC(=O)NC[C@](O)(CCc1ccccc1)C(=O)N1CSC(C)(C)[C@H]1C(=O)N[C@H]1c2ccccc2C[C@H]1O | 5500 nM | > 20000 nM | 6500 nM | 
 |  |  |  | > 10000 nM | Cc1cccc(C)c1OCC(=O)NCC(O)(CCc1ccccc1)C(=O)N[C@@H](Cc1ccccc1)C(=O)N[C@H]1c2ccccc2C[C@H]1O (stereo in doubt; (A)-20) [listing 2 of 2 here] | > 20000 nM |  |  | 
5000 |  | 440 nM | 390 nM | > 10000 nM | Cc1cccc(C)c1OCC(=O)NC[C@@](O)(CCc1ccccc1)C(=O)N1CSC(C)(C)[C@@H]1C(=O)N[C@H]1c2ccccc2C[C@H]1O | 6300 nM | 1100 nM | 1000 nM | Ratio Ki [10]: > 20000
 |  |  |  |  | COC(=O)N[C@H](C(=O)NN(Cc1ccccc1)C[C@@](O)(Cc1ccccc1)C(=O)N[C@H]1c2ccccc2C[C@H]1O)C(C)(C)C |  |  |  | EC50 [7]: 1900 nM; Ki [8]: 12000 nM; Ki (Protease): 6 nM
5000 | inactive | > 20000 nM | 190 nM | > 10000 nM | Cc1cccc(C)c1OCC(=O)NC[C@](O)(Cc1ccccc1)C(=O)N1CSC(C)(C)[C@H]1C(=O)N[C@H]1c2ccccc2C[C@H]1O | 720 nM | 250 nM | 530 nM | 
 |  |  |  | > 10000 nM | Cc1cccc(C)c1OCC(=O)NCC(O)(CCc1ccccc1)C(=O)N[C@@H](Cc1ccccc1)C(=O)N[C@H]1c2ccccc2C[C@H]1O (stereo in doubt; (B)-20) [listing 1 of 2 here] |  |  |  | Ki (Protease): 1000 nM
5000 | inactive | 1700 nM | 120 nM | > 10000 nM | Cc1cccc(C)c1OCC(=O)NC[C@](O)(Cc1ccccc1)C(=O)N1CSC(C)(C)[C@@H]1C(=O)N[C@H]1c2ccccc2C[C@H]1O | 1700 nM | 420 nM | 610 nM | Ki (Protease): 670 nM
 |  |  |  | 2 nM | Cc1cccc(C)c1OCC(=O)N[C@@H](Cc1ccccc1)[C@H](O)C(=O)N1CSC(C)(C)[C@H]1C(=O)N[C@H]1c2ccccc2C[C@H]1O |  |  |  | IC50 (Plasmepsin I): 280 nM; IC50 [8]: 15 nM; Ratio Ki [10]: 4; IC50 (Plasmodium falciparum): 6800 nM; IC50 (Plasmepsin III): 690 nM
5000 |  |  |  |  | Cc1cccc(C)c1OCC(=O)NCC(O)(CCc1ccccc1)C(=O)N1CCC[C@H]1C(=O)N[C@H]1c2ccccc2C[C@H]1O (stereo in doubt; (B)-19) [listing 2 of 2 here] |  |  |  | 
5000 |  | 1400 nM | 370 nM | > 10000 nM | Cc1cccc(C)c1OCC(=O)NC[C@@](O)(CCc1ccccc1)C(=O)N1CSC(C)(C)[C@H]1C(=O)N[C@H]1c2ccccc2C[C@H]1O | 3100 nM | 7900 nM | 4500 nM | EC50 [11]: 6400 nM
5000 | inactive |  |  |  | Cc1cccc(C)c1OCC(=O)NCC(O)(CCc1ccccc1)C(=O)N[C@@H](Cc1ccccc1)C(=O)N[C@H]1c2ccccc2C[C@H]1O (stereo in doubt; (B)-20) [listing 2 of 2 here] |  |  |  | 
5000 |  | 7600 nM | 340 nM | > 10000 nM | Cc1cccc(C)c1OCC(=O)NC[C@](O)(CCc1ccccc1)C(=O)N1CSC(C)(C)[C@@H]1C(=O)N[C@H]1c2ccccc2C[C@H]1O | 10700 nM | 1600 nM | 880 nM | 
5000 | inactive | > 20000 nM | 160 nM | > 10000 nM | Cc1cccc(C)c1OCC(=O)NC[C@@](O)(Cc1ccccc1)C(=O)N1CSC(C)(C)[C@H]1C(=O)N[C@H]1c2ccccc2C[C@H]1O | 700 nM | 260 nM | 110 nM | 
 |  | > 20000 nM | 2200 nM | > 10000 nM | Cc1cccc(C)c1OCC(=O)NCC(O)(CCc1ccccc1)C(=O)N1CCC[C@H]1C(=O)N[C@H]1c2ccccc2C[C@H]1O (stereo in doubt; (A)-19) [listing 2 of 2 here] | 30200 nM | 14500 nM | 7200 nM | 
